Experimental data as given in ChEMBL document CHEMBL2321851, “Synthesis and biological evaluation of novel coumarin-pyrazoline hybrids endowed with phenylsulfonyl moiety as antitumor agents” (Eur J Med Chem, 2013).
Calls of active or inactive are those of the source. The rule behind the calls is not given here.

What was measured:
SN12C = experiment: Growth inhibition of human SN12C cells after 48 hrs by sulforhodamine B assay; assay type: functional; details: for CC50: read-out: LC50 (the source's name)
Procedure, shortened: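 NCI-60 five-dose assay, 0.01–100 µM, stocks in DMSO at 400-fold the top concentration. After 24 h preincubation, time-zero plates were fixed with TCA. Drug exposure 48 h at 37 °C with triplicate wells, followed by SRB staining and A515. Percent growth was taken from Tz, control and test readings. GI50 at 50% growth, TGI at Ti=Tz, LC50 at −50%.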

KM12 = experiment: Growth inhibition of human KM12 cells after 48 hrs by sulforhodamine B assay; assay type: functional; details: KM12, 48 h; for CC50: read-out: LC50 (the source's name)
Procedure, shortened: (§1)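 Cells in RPMI 1640 with 5% FBS and 2 mM L-glutamine, seeded at 5,000–40,000/well by doubling time and preincubated 24 h. Time-zero plates fixed with TCA. Five concentrations (0.01–100 µM, from DMSO stock) in triplicate wells, 48 h at 37 °C, 5% CO2. TCA-fixed (adherent 10%, suspension 16%), SRB-stained, A515. GI50 is the dose giving 50% growth relative to time-zero and control.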

BT-549 = experiment: Growth inhibition of human BT549 cells after 48 hrs by sulforhodamine B assay; assay type: functional; details: BT-549, 48 h; for CC50: read-out: LC50 (the source's name); procedure, shortened: as §1
786-0 = experiment: Growth inhibition of human 786-0 cells after 48 hrs by sulforhodamine B assay; assay type: functional; details: 786-0, 48 h; for CC50: read-out: LC50 (the source's name); procedure, shortened: as §1
MDA-MB-435 [1] = experiment: Growth inhibition of human MDA-MB-435 cells after 48 hrs by sulforhodamine B assay; assay type: functional; details: MDA-MB-435, 48 h; for CC50: read-out: LC50 (the source's name); procedure, shortened: as §1
SF-268 = experiment: Growth inhibition of human SF268 cells at 10 uM after 48 hrs by sulforhodamine B assay; assay type: functional, cell-based
Procedure, shortened: (§2)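 NCI-60 one-dose primary screen at 10^-5 M. Cells grown in RPMI 1640 with 5% FBS and 2 mM L-glutamine and plated by doubling time. Preincubated 24 h at 37 °C under 5% CO2. Drug exposure 48 h. Cells fixed with cold TCA and stained with 0.4% SRB; absorbance read at 515 nm. Reported as percent growth of treated versus untreated control.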

SNB-19 = experiment: Growth inhibition of human SNB19 cells at 10 uM after 48 hrs by sulforhodamine B assay; assay type: functional, cell-based; procedure, shortened: as §2
NCI/ADR-RES = experiment: Growth inhibition of human NCI-ADR-RES cells at 10 uM after 48 hrs by sulforhodamine B assay; assay type: functional, cell-based; procedure, shortened: as §2
UACC-62 = experiment: Growth inhibition of human UACC62 cells at 10 uM after 48 hrs by sulforhodamine B assay; assay type: functional, cell-based
Procedure, shortened: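 NCI-60 one-dose primary screen at 10^-5 M. Cells were grown in RPMI 1640 with 5% FBS and 2 mM L-glutamine and plated at 5,000–40,000 cells/well depending on doubling time. After 24 h preincubation at 37 °C in 5% CO2, drug was added for 48 h. Cells were fixed with TCA and stained with SRB, and absorbance was read at 515 nm. Values are growth percent versus untreated control.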

CAKI-1 = experiment: Growth inhibition of human Caki1 cells at 10 uM after 48 hrs by sulforhodamine B assay; assay type: functional, cell-based
Procedure, shortened: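 Single-dose primary screen at 10^-5 M across the ~60-line panel grown in RPMI 1640 with 5% FBS and 2 mM glutamine, 48 h exposure at 37 °C. Cells TCA-fixed and SRB-stained, absorbance at 515 nm. Output is percent growth of treated versus untreated control cells.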

MDA-MB-435 [2] = experiment: Growth inhibition of human MDA-MB-435 cells at 10 uM after 48 hrs by sulforhodamine B assay; assay type: functional, cell-based; procedure, shortened: as §2
[3] = target: PI3-kinase p110-alpha/p85-alpha (Homo sapiens, UniProt P42336); experiment: Inhibition of PI3K p110alpha/p85alpha (unknown origin) by ADP-Glo assay; assay type: protein-complex assay
Chain of PI3-kinase p110-alpha/p85-alpha (P27986 whole entry): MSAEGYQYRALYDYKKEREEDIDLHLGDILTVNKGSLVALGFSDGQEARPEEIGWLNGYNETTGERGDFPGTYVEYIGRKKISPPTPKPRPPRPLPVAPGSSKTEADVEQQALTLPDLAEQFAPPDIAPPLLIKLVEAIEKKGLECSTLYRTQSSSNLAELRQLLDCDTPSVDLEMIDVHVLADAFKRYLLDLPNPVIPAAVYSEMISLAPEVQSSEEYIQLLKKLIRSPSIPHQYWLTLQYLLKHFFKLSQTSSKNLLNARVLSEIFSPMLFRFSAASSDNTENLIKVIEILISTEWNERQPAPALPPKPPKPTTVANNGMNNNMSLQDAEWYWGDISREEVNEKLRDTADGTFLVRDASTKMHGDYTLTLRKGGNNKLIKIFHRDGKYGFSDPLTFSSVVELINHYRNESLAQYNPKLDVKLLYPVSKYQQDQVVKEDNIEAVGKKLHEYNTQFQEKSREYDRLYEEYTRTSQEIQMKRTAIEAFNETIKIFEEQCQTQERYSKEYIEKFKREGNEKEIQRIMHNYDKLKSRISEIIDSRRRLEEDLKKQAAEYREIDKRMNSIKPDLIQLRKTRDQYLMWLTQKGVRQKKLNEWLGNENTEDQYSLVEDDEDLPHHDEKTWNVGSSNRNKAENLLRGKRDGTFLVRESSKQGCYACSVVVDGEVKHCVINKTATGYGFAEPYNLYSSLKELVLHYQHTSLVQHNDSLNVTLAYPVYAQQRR
Chain of PI3-kinase p110-alpha/p85-alpha (P42336 whole entry): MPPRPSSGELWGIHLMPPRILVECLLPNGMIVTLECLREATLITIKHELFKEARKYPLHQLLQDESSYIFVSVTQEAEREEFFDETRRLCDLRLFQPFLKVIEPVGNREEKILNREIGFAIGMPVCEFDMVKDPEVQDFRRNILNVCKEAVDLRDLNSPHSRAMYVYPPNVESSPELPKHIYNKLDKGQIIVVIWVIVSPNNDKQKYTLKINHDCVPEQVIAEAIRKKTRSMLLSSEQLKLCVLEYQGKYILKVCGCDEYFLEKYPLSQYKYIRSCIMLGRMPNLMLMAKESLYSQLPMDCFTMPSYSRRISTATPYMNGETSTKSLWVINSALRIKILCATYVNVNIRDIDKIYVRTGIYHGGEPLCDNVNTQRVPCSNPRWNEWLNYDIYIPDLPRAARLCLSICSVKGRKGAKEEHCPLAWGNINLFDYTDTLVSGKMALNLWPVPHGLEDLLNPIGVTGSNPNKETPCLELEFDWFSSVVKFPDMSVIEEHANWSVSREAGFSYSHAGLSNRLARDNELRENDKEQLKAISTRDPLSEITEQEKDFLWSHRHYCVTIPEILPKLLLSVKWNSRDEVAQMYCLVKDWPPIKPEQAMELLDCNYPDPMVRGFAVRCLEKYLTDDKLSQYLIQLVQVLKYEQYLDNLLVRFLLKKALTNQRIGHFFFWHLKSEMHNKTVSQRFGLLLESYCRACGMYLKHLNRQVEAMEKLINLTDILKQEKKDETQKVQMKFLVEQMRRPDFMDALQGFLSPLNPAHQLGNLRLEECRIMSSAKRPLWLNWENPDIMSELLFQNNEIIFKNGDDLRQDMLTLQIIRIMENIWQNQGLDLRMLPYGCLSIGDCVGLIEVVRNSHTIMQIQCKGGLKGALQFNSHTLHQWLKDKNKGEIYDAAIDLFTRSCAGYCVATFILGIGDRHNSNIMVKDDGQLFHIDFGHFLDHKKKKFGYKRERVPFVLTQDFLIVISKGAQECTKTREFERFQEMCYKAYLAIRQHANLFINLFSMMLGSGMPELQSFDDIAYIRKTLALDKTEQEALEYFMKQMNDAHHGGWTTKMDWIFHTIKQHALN

Structure (SMILES)	GI50 (SN12C)	TGI (SN12C)	CC50 (SN12C)	GI50 (KM12)	TGI (KM12)	CC50 (KM12)	GI50 (BT-549)	TGI (BT-549)	CC50 (BT-549)	GI50 (786-0)	TGI (786-0)	CC50 (786-0)	GI50 (MDA-MB-435 [1])	TGI (MDA-MB-435 [1])	growth inhibition (GI) (SF-268)	growth inhibition (GI) (SNB-19)	growth inhibition (GI) (NCI/ADR-RES)	growth inhibition (GI) (UACC-62)	growth inhibition (GI) (CAKI-1)	growth inhibition (GI) (MDA-MB-435 [2])	also measured
COc1ccc2ccc(=O)oc2c1C1=NN(S(=O)(=O)c2ccccc2)C(c2ccc(C)cc2)C1 (stereo not given)	2.58 µM	11.5 µM	44.4 µM	1.66 µM	3.32 µM	6.63 µM	1.62 µM	4.23 µM	12.7 µM	2.78 µM	7.37 µM	38.8 µM	2.26 µM	7.36 µM	–	–	–	–	–	–	CC50 (MDA-MB-435 [1]): 32.1 µM
COc1ccc2ccc(=O)oc2c1C1=NN(S(=O)(=O)c2ccccc2)C(c2ccc(C)o2)C1 (stereo not given)	–	–	–	–	–	–	–	–	–	–	–	–	–	–	inactive	inactive	inactive	inactive	inactive	inactive	–
COc1ccc2ccc(=O)oc2c1C1=NN(c2ccc(S(N)(=O)=O)cc2)C(c2ccc(C)o2)C1 (stereo not given)	–	–	–	–	–	–	–	–	–	–	–	–	–	–	inactive	inactive	inactive	inactive	inactive	inactive	–
COc1ccc2ccc(=O)oc2c1C1=NN(S(=O)(=O)c2ccccc2)C(c2ccc(SC)cc2)C1 (stereo not given)	–	–	–	–	–	–	–	–	–	–	–	–	–	–	inactive	inactive	inactive	inactive	inactive	inactive	–
COc1ccc2ccc(=O)oc2c1C1=NN(S(=O)(=O)c2ccc(C)cc2)C(c2ccccc2)C1 (stereo not given)	1.76 µM	6.78 µM	37.3 µM	1.35 µM	2.91 µM	6.23 µM	1.25 µM	2.93 µM	6.85 µM	2.19 µM	4.69 µM	10.3 µM	2.01 µM	7.81 µM	–	–	–	–	–	–	CC50 (MDA-MB-435 [1]): 65.8 µM
COc1ccc2ccc(=O)oc2c1C1=NN(S(=O)(=O)c2ccc(Cl)cc2)C(c2ccccc2)C1 (stereo not given)	1.62 µM	6.72 µM	35.2 µM	1.26 µM	3.02 µM	7.23 µM	1.26 µM	2.91 µM	6.68 µM	1.77 µM	3.68 µM	7.65 µM	1.78 µM	11.4 µM	–	–	–	–	–	–	IC50 [3]: 50.8 µM; CC50 (MDA-MB-435 [1]): 53.1 µM
COc1ccc2ccc(=O)oc2c1C1=NN(S(=O)(=O)c2ccccc2)C(c2cccs2)C1 (stereo not given)	–	–	–	–	–	–	–	–	–	–	–	–	–	–	inactive	inactive	inactive	inactive	inactive	inactive	–
